Measured values: ChEMBL document CHEMBL1123309, “Esters and lactones of phenolic amino carboxylic acids: prodrugs for iron chelation” (J Med Chem, 1986)
Values joined by “and” are separate entries in the source; they are usually repeats but may differ in a detail not shown here. Equal values may be shown once.

Experiments:
[1] = Compound was evaluated for lethal dose after intraperitoneal administration using iron overload rat model; assay type: toxicity, organism-based; details: in vivo, ip
Mus musculus [2] = assay: BDF1 male mice were administered with 300 mg/kg intraperitoneally and number of survivors was determined out of 10 tested; assay type: functional; details: route intraperitoneal
Outline: (§1)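 Male BDF1 mice were iron-loaded by transfusion of canine red cells. The cells were heparinised, washed twice in isotonic saline and heated at 50 °C for 30 min. Dosing started two days after the last transfusion, once daily for 7 consecutive days. Compounds were given in distilled water or as a fine aqueous suspension with Polysorbate 80 (2% final). Toxic signs were recorded daily and survivors counted per group.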

Mus musculus [3] = assay: BDF1 male mice were administered with 250 mg/kg orally and percent change in iron levels was determined in Liver; assay type: functional; details: route oral
Outline: (§2)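 Hypertransfused male BDF1 mice (canine red cells, washed and heated at 50 °C for 30 min) were dosed orally for 7 days with compound in distilled water or a fine suspension with Polysorbate 80 (2% final). Daily group urine and pooled feces (1 N HCl digest, 90 °C, 30 min, triplicate) were collected, and liver and spleen were homogenized. Iron was measured by atomic absorption and reported as % change vs transfused control.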

Mus musculus [4] = assay: BDF1 male mice were administered with 250 mg/kg orally and percent change in iron levels was determined in Urine; assay type: functional; details: route oral; outline: as §2
Mus musculus [5] = assay: BDF1 male mice were administered with 250 mg/kg orally and percent change in iron levels was determined in Feces; assay type: functional; details: route oral; outline: as §2
Mus musculus [6] = assay: BDF1 male mice were administered with 250 mg/kg orally and percent change in iron levels was determined in Spleen; assay type: functional; details: route oral; outline: as §2
Mus musculus [7] = assay: BDF1 male mice were administered with the compound and number of survivors was determined at a dose 250 mg/kg peroral out of 10 tested; assay type: functional; details: route oral; outline: as §1
Rattus norvegicus [8] = assay: Percent change in iron levels was determined in urine using iron overload rat model where the route of administration is Intraperitoneal; assay type: functional
Rattus norvegicus [9] = assay: Percent change in iron levels was determined in feces using iron overload rat model where the route of administration is Intraperitoneal; assay type: functional
Rattus norvegicus [10] = assay: Percent change in iron levels was determined in urine using iron overload rat model where the route of administration is Peroral; assay type: functional

With `CCOC(=O)C(NCCNC(C(=O)OCC)c1ccccc1O)c1ccccc1O` (stereo unspecified) the LD50 [1] was ≥ 800 mg/kg.

For `COC(=O)CN(Cc1ccccc1O)CC1CN(Cc2ccccc2O)CC(=O)O1` (stereo unspecified), the No. of survivors (Mus musculus [2]) was 10.

With `O=C(CN(CCN(CC(=O)OCc1ccccc1)Cc1ccccc1O)Cc1ccccc1O)OCc1ccccc1` the Iron change (Mus musculus [3]) was -10%, the Iron change (Mus musculus [4]) was 62% and the Iron change (Mus musculus [5]) was -10%. It also gave an Iron change (Mus musculus [6]) of -21% and a No. of survivors (Mus musculus [7]) of 10.

With `O=C(O)C(NCCNC(C(=O)O)c1ccccc1O)c1ccccc1O` (stereo unspecified) the Iron change (Rattus norvegicus [8]) was 484%, the Iron change (Rattus norvegicus [9]) was 111% and the LD50 [1] was 175 mg/kg. The Iron change (Rattus norvegicus [10]) was 19% and 31%.
